Laboratory results taken from ChEMBL document CHEMBL1158766, “Sesquiterpenoids from Saussurea laniceps” (2005).

Experiments:
[1] = Inhibition of concanavalin A-induced mouse T cell proliferation assessed as [3H]TdR incorporation at 0.1 uM; assay type: functional
Method in brief: (§1)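 Mouse spleen cells (4 × 10^6/well) were stimulated with ConA at 5 µg/mL alongside compound at 1 × 10^-7 to 1 × 10^-4 M, then cultured for 48 h at 37 °C in 5% CO2. [3H]TdR (0.25 µCi/well) was added for the final 6 h, and uptake was read by liquid scintillation counting. Counts are means ± SD from three independent experiments, compared with controls by Student t-test.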

[2] = Inhibition of concanavalin A-induced mouse T cell proliferation assessed as [3H]TdR incorporation at 1 uM; assay type: functional; method in brief: as §1
[3] = Inhibition of concanavalin A-induced mouse T cell proliferation assessed as [3H]TdR incorporation at 10 uM; assay type: functional; method in brief: as §1
[4] = Inhibition of concanavalin A-induced mouse T cell proliferation assessed as [3H]TdR incorporation at 100 uM; assay type: functional; method in brief: as §1
[5] = Inhibition of lipopolysaccharide-induced mouse B cell proliferation assessed as [3H]TdR incorporation at 1 uM
[6] = Inhibition of lipopolysaccharide-induced mouse B cell proliferation assessed as [3H]TdR incorporation at 10 uM
[7] = Inhibition of lipopolysaccharide-induced mouse B cell proliferation assessed as [3H]TdR incorporation at 0.1 uM
[8] = Inhibition of lipopolysaccharide-induced mouse B cell proliferation assessed as [3H]TdR incorporation at 100 uM

C=C(C)C(=O)O[C@H]1CC(=C)[C@@H]2C[C@@H](O)C(=C)[C@@H]2[C@H]2OC(=O)[C@@H](C)[C@@H]21
Activity [1]: 33800 cpm | Activity [2]: 36100 cpm | Activity [3]: 30600 cpm | Activity [4]: 40 cpm | Activity [5]: 31100 cpm | Activity [6]: 20600 cpm | Activity [7]: 34800 cpm | Activity [8]: 80 cpm

C=C1C[C@H](O)C[C@]2(C)CC[C@@](O)(C(=C)CO)C[C@@H]12
Activity [1]: 39800 cpm | Activity [2]: 31500 cpm | Activity [3]: 28300 cpm | Activity [4]: 12100 cpm | Activity [5]: 33600 cpm | Activity [6]: 30.8 cpm | Activity [7]: 36100 cpm | Activity [8]: 17200 cpm

C=C(CO)C(=O)O[C@H]1CC(=C)[C@@H]2C[C@@H](O)C(=C)[C@@H]2[C@H]2OC(=O)[C@@H](C)[C@@H]21
Activity [1]: 46300 cpm | Activity [2]: 43800 cpm | Activity [3]: 13400 cpm | Activity [4]: 30 cpm | Activity [5]: 29800 cpm | Activity [6]: 34900 cpm | Activity [7]: 24300 cpm | Activity [8]: 30 cpm
